Source: PubChem (several laboratories)
GSTO1 counter: inhibitors of recombinant GSTO1, primary screen, counter-screen for RBBP9 inhibitor project, biochemical, fluorescence polarization. 300,000 tested, 1.1% active. AID 1974, 2009. Glutathione S-transferase omega-1 (Homo sapiens), P78417. inhibition, % at 5.96 µM. activity-based probe fluorescence polarization;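 active means inhibition above the campaign mean inhibition plus 3 SD, cut at about 35% in these data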;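 further: 0% = GSTO1-1 with DMSO and 100% = wells lacking GSTO1-1 enzyme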
CTSL1 counter: Fasciola hepatica cathepsin L1 inhibitors, primary screen, counter-screen for PFM18AAP inhibitor project, biochemical, QFRET, fluorogenic peptide substrate. recombinant F. hepatica cathepsin L1, Z-Leu-Arg-MCA fluorescence. inhibition, % at 5.96 µM. 300,000 tested, 0.49% active;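 active means inhibition above the mean of all tested compounds plus 3 SD, set per screening campaign, cut at about 17% in these data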;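 further: 0% = plate median of test compound wells and 100% = 1 µM Z-Phe-Ala-diazomethylketone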
HKDC1 inhibitor: HKDC1 hexokinase inhibitors, primary screen, biochemical, fluorescence, uHTS. inhibition, % at 20 µM. 340,000 tested, 0.16% active. Q2TB90. recombinant HKDC1, G6PDH/diaphorase resazurin coupled fluorescence;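 active means inhibition above about 35% when tested at 20 µM, limit read from the data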;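 further: plate controls were DMSO wells with enzyme for no effect and DMSO wells lacking enzyme for full effect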
Target sequence (Q2TB90 whole entry, looked up): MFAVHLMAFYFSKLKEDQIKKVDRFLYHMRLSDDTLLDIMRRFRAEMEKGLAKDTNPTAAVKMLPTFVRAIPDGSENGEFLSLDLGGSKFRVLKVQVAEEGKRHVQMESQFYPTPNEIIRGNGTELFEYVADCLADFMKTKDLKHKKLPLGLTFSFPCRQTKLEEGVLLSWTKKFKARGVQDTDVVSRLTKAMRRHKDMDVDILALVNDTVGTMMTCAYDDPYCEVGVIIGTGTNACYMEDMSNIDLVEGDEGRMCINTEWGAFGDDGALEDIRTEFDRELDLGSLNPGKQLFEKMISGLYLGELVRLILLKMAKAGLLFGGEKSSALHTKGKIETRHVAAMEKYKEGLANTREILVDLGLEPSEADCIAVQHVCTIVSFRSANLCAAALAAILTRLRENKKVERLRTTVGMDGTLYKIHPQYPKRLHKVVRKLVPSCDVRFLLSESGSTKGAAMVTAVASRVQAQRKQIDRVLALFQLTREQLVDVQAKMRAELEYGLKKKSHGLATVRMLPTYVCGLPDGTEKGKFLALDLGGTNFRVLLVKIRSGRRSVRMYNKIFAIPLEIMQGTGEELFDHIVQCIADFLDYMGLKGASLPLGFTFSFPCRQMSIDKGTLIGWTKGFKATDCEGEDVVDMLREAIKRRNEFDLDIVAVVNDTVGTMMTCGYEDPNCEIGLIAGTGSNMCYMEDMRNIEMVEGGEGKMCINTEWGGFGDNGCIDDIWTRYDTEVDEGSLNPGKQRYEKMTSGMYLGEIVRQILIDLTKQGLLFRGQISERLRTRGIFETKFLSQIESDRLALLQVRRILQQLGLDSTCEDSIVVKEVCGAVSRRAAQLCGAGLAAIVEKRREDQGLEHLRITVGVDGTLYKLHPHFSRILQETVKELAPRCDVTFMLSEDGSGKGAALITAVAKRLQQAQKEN
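Assay system: recombinant HKDC1 hexokinase; detection: coupled resazurin fluorescence, excitation 525 nm, emission 613 nm; benchmarks: DMSO-plus-enzyme-mix negative control, buffer-substituted positive control; compound dosing: single 20 µM dose; schedule: 90 min at room temperature in dark; also added: glucose plus 1 mM ATP as hexokinase substrates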
UCH37 inh: inhibitors of human UCH37 deubiquitinase, primary screen, biochemical, Ub-AMC cleavage, fluorescence | purified proteasome/UCH37 | inhibition, % (concentration not given with the values) | 330,000 tested, 0.33% active | AID 588478, 2011;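 active means mean inhibition over replicate wells above about 20%, limit read from the data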;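 further: 0% = compound-free wells with enzyme and 100% = wells lacking proteasome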
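Signal – fluorescence, ex 355 nm, em 460 nm · System – Proteasome-bound UCH37 · Input – 0.15 nM proteasome as dispensed · Timing – 30 min preincubation with enzyme, 25 min cleavage at room temperature · Read-out basis – percent inhibition of cleavage signal versus uninhibited and no-proteasome wells · Medium – Tris-HCl pH 7.4 with ATP-MgCl2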
TDP2 inh: human TDP2 enzyme inhibitors, primary screen, biochemical, epi absorbance, recombinant enzyme | 370,000 tested, 0.34% active | T5PNP hydrolysis, p-nitrophenol absorbance 415 nm | AID 720702, 2013 | inhibition, % at 12.8 µM | Tyrosyl-DNA phosphodiesterase 2 (Homo sapiens), O95551;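 active means inhibition above the mean of all tested compounds plus 3 SD, set per campaign, cut at about 25% in these data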;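 further: 0% = DMSO with enzyme and 100% = buffer with substrate but no TDP2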
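Test system: human TDP2 enzyme; Input: 120 nM TDP2 per well; Buffer or medium: Mg2+-containing Tris-HCl buffer, pH 7.5; Reagent: 5 mM T5PNP; Dosing: 12.8 µM single point, 1% DMSO; Incubation: reaction 2 h, 37 °C; Detection: p-Nitrophenol epi absorbance; Read-out: % inhibition relative to enzyme-containing and enzyme-free wells; Replicates: single well per compound.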
PAD4 FP inh: human PAD4 inhibitors, primary screen, biochemical, fluorescence polarization, 1536-well format; Protein-arginine deiminase type-4 (Homo sapiens), Q9UM07; recombinant PAD4, RCA probe fluorescence polarization; inhibition, % at 6.36 µM; 330,000 tested, 0.41% active;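 active means percent inhibition above a cutoff equal to the mean of all tested compounds plus 3 SD, cut at about 15% in these data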;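 further: 0% = PAD4 with RCA probe and DMSO and 100% = probe without PAD4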
TDP2 inh conf: human TDP2 enzyme inhibitors, retest, confirmation, biochemical, epi absorbance, recombinant enzyme | 1,100 tested, 22% active | inhibition, % at 12.8 µM | absorbance read-out | shares compounds with TDP2 inh; in the data active means inhibition above about 25%;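 further: 0% = vehicle with enzyme and 100% = no enzyme buffer only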
Numbers without * were called inactive; i = inactive; · = no result given. In the library only some 1.6% were active in any assay of this set; here they are far more common.

SMILES | GSTO1 counter | CTSL1 counter | HKDC1 inhibitor | UCH37 inh | TDP2 inh | PAD4 FP inh | TDP2 inh conf
CCCc1nc(SCC(=O)Nc2nnc(SCC)s2)c2c(=O)n(C)c(=O)n(C)c2n1 | 8 | 0 | 1 | 0 | 1 | 2 | ·
COc1ccc(-c2csc3ncnc(N4CCN(S(=O)(=O)c5cccc(C(F)(F)F)c5)CC4)c23)cc1 | -4 | 1 | 1 | -1 | 25* | 1 | 1
COc1cc(CCNC2=CC(=O)c3ncccc3C2=O)ccc1O | · | · | -17 | · | 29* | · | 35*
O=C(Nc1c(-c2ccccc2)[nH][nH]c1=O)c1ccc2ccccc2c1 | · | · | · | · | 8 | · | ·
C=CCN1C(=O)C(Cc2cccc(Cl)c2)SC1=NN=Cc1ccco1 (centres undefined) | · | · | · | -2 | · | · | ·
CCOc1ccccc1-c1cc(C(=O)NN=Cc2ccc3c(c2)OCO3)c2ccccc2n1 | · | · | · | -6 | · | · | ·
O=c1[nH]c(Nc2ccccn2)cc2ccccc12 | 26 | 14 | 13 | · | 49* | 8 | 27*
O=C(O)c1ccc(NS(=O)(=O)c2cc(Cl)ccc2Cl)cc1O | 5 | 1 | -1 | 0 | 29* | -2 | 9
CNC(=O)N(O)C1N(N=Cc2cccnc2)C(=S)SC1(C)C (centres undefined) | · | · | · | 6 | · | · | ·
COc1nonc1NC(=O)CSc1nc2ccccc2[nH]1 | -1 | 0 | -2 | 1 | -11 | -2 | ·
Cc1cc(C)c(NC(=O)CSc2nnc(CN3CCOCC3)n2C)c(C)c1 | 8 | -3 | 0 | 5 | 26* | 0 | 9
COc1ccc(NC(=O)CSCCc2ccccn2)cc1OC | -3 | 1 | -2 | 0 | -7 | 3 | ·
COc1ccc(CCNC(=O)Cn2c(=O)n(CCCC(=O)NCc3ccco3)c(=O)c3sccc32)cc1OC | 6 | 3 | 0 | 1 | 27* | -2 | 3
COc1cc(N)c2ncccc2c1OC | · | · | 6 | 4 | 46* | · | 10
COc1ccc2nc(NC(=O)CSc3nnc(C)n3N)sc2c1 | 10 | 3 | 0 | 3 | -1 | -4 | ·
CCOc1ccc(-n2c(C)cc(C=NNC(=O)CC(=O)NC3CCCCC3)c2C)cc1 | · | · | · | 5 | · | · | ·
COc1ccc(NC(=O)CN(C)S(=O)(=O)c2ccc(Br)s2)cc1 | -1 | -4 | -2 | 1 | 25* | -2 | 1
CCc1nnc(N/N=C/c2cc(C)c(C)cc2C)n1N | · | · | -4 | · | 65* | · | 8
CC(C)(C)c1ccc(/C=N/Nc2nncn2N)cc1 | · | · | -6 | · | 67* | · | 4
S=C(Nc1ccc2nsnc2c1)N1CCCC1 | 29 | -2 | 3 | 10 | 67* | -16 | 45*
CN(CCOc1ccccc1)CC(=O)Nc1cccc(Br)c1 | 9 | -2 | 1 | 3 | 32* | 2 | 11
Cc1ccccc1OCC(O)CN1CCN(CC(O)COc2ccccc2C)C(C)C1 (centres undefined) | -7 | 2 | -1 | 3 | 26* | 1 | 5
Cc1ccn(CC(=O)NN=Cc2cc([N+](=O)[O-])ccc2O)n1 | · | · | · | 17 | · | · | ·
CCCOc1ccc2ccccc2c1C=Nn1cnnc1 | · | · | · | 7 | · | · | ·
O=C(NN=C1C2CN3CCN(C2)CC1(c1ccccc1)C3)c1ccc(F)cc1 | · | · | · | 3 | · | · | ·
SMILES | GSTO1 counter | CTSL1 counter | HKDC1 inhibitor | UCH37 inh | TDP2 inh | PAD4 FP inh | TDP2 inh conf
O=C(NCC(=O)N1CCN(C(=O)c2ccco2)CC1)c1ccc(Br)cc1 | 5 | -1 | 3 | · | 25* | 2 | -4
CCOC(=O)c1csc(NC(=O)C2CCCN(S(=O)(=O)c3ccc(Br)s3)C2)n1 (centres undefined) | · | · | · | · | 4 | · | ·
O=C(NCCN1CCOCC1)c1ccc2c(c1)N(Cc1ccc(Cl)cc1)C(=O)CS2 | -5 | -1 | 8 | 2 | -3 | 3 | ·
Cc1cc(-c2ccc(C)c(S(=O)(=O)NCc3ccc(OC(C)C)cc3)c2)on1 | 7 | 4 | 2 | 1 | 32* | -4 | 0
CC(=O)Nc1ccc(NC(=O)Oc2ccccc2)cc1 | 7 | 2 | -5 | 2 | -13 | 4 | ·
COc1ccc(/C=C2/SC(=S)N(CCC(=O)O)C2=O)cc1 | 15 | -1 | 6 | 9 | -9 | -3 | ·
COc1ccc(-c2csc(/C(C#N)=C\c3ccc(OC)c([N+](=O)[O-])c3)n2)cc1 | 7 | 0 | -10 | -7 | 5 | -4 | ·
OC(CNCc1ccccc1)COCc1ccc(Cl)cc1 (centres undefined) | -6 | -10 | 0 | 4 | 11 | -4 | ·
CC(C(=O)NC1CCCCCC1)c1ccc([N+](=O)[O-])cc1 (centres undefined) | 2 | 0 | -8 | 1 | 25* | -3 | -3
O=C(O)CN1C(=O)/C(=C/c2ccc(SCc3ccccc3)o2)SC1=S | · | · | 2 | 13 | 26* | · | 3
CCOCCCNC(=O)Cn1cc2c(n1)-c1c(oc(C(=O)N3CCCC3)c1C)CC2 | · | · | · | · | 38* | · | -7
CCCc1ccc(-c2cc(C(=O)NN=Cc3ccc([N+](=O)[O-])o3)c3ccccc3n2)cc1 | · | · | · | 3 | · | · | ·
Cc1ccc(S(=O)(=O)N=C(CN2CCCCC2)N2CCOCC2)cc1 | · | · | · | 3 | · | · | ·
NC(=S)NN=C1CC(c2ccc3c(c2)OCCO3)Oc2ccc(F)cc21 (centres undefined) | · | · | · | 6 | · | · | ·
COc1c(F)c(F)cc2c(=O)c(C(=O)O)cn(C3CC3)c12 | -2 | 5 | -4 | 3 | 26* | -5 | 1
CC(Nc1cccc2ccccc12)C(=O)N/N=C/c1ccc([N+](=O)[O-])cc1 (centres undefined) | -3 | 4 | 15 | · | 31* | -1 | 0
Cc1[nH]n(-c2ccccc2)c(=O)c1/C=N/N(C)c1ccccc1 | -1 | -5 | 0 | · | 42* | 2 | 9
Cn1nc(C(F)(F)F)c(C=NOC(=O)c2ccc(Cl)cc2)c1Cl | · | · | · | -2 | · | · | ·
CCN(CC(=O)c1c(N)n(C)c(=O)n(C)c1=O)c1cccc2ccccc12 | 4 | -2 | 11 | -5 | 38* | -3 | 6
COCCNC(=O)/C(C#N)=C/c1ccc(O)c([N+](=O)[O-])c1 | 11 | 3 | -7 | 20 | -7 | -1 | ·
CCn1ccnc1CNC(=O)c1ccc(OC2CCN(C(=O)COC)CC2)cc1 | 6 | 1 | -4 | 0 | 27* | 3 | -5
COc1ccccc1/C=C/C=NNc1cccc(C(=O)O)c1 | · | · | · | 3 | · | · | ·
COc1ccc(C=NNc2cc(C)nc3ccccc23)cc1 | · | · | · | -28 | · | · | ·
